Laboratory results published in ChEMBL document CHEMBL3351795, “Discovery of Cathepsin S Inhibitor LY3000328 for the Treatment of Abdominal Aortic Aneurysm” (ACS Med Chem Lett, 2014).
In brackets after ≈: the same amount, converted by molar mass. Activity calls are given as the source filed them. The rule behind the calls is not given here.

Columns and labels:
Cathepsin S [1] = target: Cathepsin S (Homo sapiens, UniProt P25774); assay: Inhibition of human cathepsin S using benzyloxycarbonyl-L-Leucyl-L-Arginine 4-Methyl-coumaryl-7-amide substrate by FRET assay
Cathepsin S (Homo sapiens, UniProt P25774), sequence (P25774 whole entry): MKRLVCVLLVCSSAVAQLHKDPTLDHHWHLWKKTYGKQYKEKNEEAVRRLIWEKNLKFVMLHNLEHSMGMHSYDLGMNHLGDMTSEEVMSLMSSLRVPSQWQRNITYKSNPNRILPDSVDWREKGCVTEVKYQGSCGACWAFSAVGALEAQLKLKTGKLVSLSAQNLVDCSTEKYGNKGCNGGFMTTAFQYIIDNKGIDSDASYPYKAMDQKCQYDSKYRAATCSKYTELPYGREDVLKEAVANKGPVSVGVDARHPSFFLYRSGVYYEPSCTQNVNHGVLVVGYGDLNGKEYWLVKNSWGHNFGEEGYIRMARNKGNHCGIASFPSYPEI

Cathepsin S [2] = target: Cathepsin S (Mus musculus, UniProt O70370); assay: Inhibition of mouse cathepsin S using benzyloxycarbonyl-L-Leucyl-L-Arginine 4-Methyl-coumaryl-7-amide substrate by FRET assay
Cathepsin S (Mus musculus, UniProt O70370), sequence (O70370 whole entry): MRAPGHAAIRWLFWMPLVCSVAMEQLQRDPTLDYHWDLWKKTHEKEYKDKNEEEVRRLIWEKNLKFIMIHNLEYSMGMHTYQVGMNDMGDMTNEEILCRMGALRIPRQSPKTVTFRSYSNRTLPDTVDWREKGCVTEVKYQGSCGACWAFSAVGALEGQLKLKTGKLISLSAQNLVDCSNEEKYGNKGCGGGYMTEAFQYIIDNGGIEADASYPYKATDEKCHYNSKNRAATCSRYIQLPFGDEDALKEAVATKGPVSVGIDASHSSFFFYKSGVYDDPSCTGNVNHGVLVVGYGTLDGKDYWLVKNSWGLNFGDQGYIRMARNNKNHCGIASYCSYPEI

Rattus norvegicus = species on record: Rattus norvegicus; assay: Inhibition of rat cathepsin S G137C mutant using benzyloxycarbonyl-L-Leucyl-L-Arginine 4-Methyl-coumaryl-7-amide substrate by FRET assay
[3] = Lipophilicity, log P of the compound; format: physicochemical; conditions: octanol/water
[4] = Lipophilicity, log D of the compound at pH 4.0; format: physicochemical; conditions: buffer
[5] = Dissociation constant, basic pKa of the compound; format: physicochemical
[6] = Solubility in simulated gastric fluid; format: ADME
[7] = Oral bioavailability in Beagle dog at 3 mg/kg; format: ADME, organism-based, Canis lupus familiaris; conditions: in vivo
[8] = Clearance in Beagle dog at 1 mg/kg, iv or 3 mg/kg, po; format: ADME, organism-based, Canis lupus familiaris; conditions: in vivo
[9] = Volume of distribution in Beagle dog at 1 mg/kg, iv or 3 mg/kg, po; format: ADME, organism-based, Canis lupus familiaris; conditions: in vivo
CYP3A4 = CYP3A4 (Homo sapiens, UniProt P08684); assay: Inhibition of CYP3A4 (unknown origin) using midazolam substrate at 10 uM; format: ADME; conditions: probe midazolam
CYP3A4, sequence (P08684 whole entry): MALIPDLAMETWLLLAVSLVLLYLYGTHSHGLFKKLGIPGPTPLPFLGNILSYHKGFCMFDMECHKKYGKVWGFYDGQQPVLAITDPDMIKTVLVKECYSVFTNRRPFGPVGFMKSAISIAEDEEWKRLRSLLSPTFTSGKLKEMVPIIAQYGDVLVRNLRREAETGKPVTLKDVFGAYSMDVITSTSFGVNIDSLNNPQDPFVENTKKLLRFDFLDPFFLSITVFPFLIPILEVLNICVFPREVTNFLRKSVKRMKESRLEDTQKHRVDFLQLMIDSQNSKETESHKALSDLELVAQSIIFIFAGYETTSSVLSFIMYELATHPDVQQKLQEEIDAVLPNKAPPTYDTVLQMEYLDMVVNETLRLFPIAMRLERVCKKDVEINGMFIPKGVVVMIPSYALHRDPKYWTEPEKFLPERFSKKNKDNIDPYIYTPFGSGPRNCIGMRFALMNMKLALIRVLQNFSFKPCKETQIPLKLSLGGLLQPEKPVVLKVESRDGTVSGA

CYP2D6 = CYP2D6 (Homo sapiens, UniProt P10635); assay: Inhibition of CYP2D6 (unknown origin) using bufuralol substrate at 10 uM; format: ADME; conditions: probe bufuralol
CYP2D6, sequence (P10635 whole entry): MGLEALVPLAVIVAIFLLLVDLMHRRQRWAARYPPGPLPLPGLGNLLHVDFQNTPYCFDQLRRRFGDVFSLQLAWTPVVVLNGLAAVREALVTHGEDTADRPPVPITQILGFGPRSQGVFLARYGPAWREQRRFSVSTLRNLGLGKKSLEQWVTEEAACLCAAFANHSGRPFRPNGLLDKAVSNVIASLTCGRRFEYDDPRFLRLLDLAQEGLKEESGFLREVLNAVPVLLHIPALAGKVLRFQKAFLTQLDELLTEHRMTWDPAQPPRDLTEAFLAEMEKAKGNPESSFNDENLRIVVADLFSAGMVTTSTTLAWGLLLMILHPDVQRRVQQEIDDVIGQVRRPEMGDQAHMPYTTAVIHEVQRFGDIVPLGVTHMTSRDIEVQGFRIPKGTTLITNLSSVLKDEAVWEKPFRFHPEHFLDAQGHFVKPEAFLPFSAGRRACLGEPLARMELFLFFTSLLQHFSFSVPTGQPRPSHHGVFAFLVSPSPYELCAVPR

CYP2C9 = CYP2C9 (Homo sapiens, UniProt P11712); assay: Inhibition of CYP2C9 (unknown origin) using diclofenac substrate at 10 uM; format: ADME; conditions: probe diclofenac
CYP2C9, sequence (P11712 whole entry): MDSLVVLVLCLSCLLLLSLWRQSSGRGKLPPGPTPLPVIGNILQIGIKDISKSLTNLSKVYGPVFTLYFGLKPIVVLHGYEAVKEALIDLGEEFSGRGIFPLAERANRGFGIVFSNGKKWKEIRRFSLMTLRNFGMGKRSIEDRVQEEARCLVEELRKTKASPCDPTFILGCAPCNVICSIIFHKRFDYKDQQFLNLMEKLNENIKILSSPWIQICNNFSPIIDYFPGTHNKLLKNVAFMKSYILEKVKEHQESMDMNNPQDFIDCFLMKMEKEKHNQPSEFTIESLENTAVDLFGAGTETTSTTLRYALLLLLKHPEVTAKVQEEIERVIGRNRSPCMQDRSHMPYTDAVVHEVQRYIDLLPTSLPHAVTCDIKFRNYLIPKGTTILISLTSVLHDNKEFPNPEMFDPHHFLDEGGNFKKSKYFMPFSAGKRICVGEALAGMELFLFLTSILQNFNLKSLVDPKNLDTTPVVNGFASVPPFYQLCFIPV

[10] = Drug metabolism in mouse liver microsomes after 30 mins at 4 uM; format: ADME; conditions: read-out: Drug metabolism
[11] = Drug metabolism in rat liver microsomes after 30 mins at 4 uM; format: ADME; conditions: read-out: Drug metabolism
[12] = Drug metabolism in dog liver microsomes after 30 mins at 4 uM; format: ADME, Canis lupus familiaris; conditions: read-out: Drug metabolism
[13] = Drug metabolism in human liver microsomes after 30 mins at 4 uM; format: ADME; conditions: read-out: Drug metabolism
MDCK = assay: Permeability from apical to basolateral side in MDCK cells at 2.5 uM incubated for 1 hr; format: ADME, cell-based, Canis lupus familiaris; conditions: dog
hERG = hERG (Homo sapiens, UniProt Q12809); assay: Displacement of [3H]astemizole form human ERG expressed in HEK293 cell membranes at 100 uM; conditions: HEK293 cell membranes that express human ERG, probe [3H]astemizole
hERG, sequence (Q12809 whole entry): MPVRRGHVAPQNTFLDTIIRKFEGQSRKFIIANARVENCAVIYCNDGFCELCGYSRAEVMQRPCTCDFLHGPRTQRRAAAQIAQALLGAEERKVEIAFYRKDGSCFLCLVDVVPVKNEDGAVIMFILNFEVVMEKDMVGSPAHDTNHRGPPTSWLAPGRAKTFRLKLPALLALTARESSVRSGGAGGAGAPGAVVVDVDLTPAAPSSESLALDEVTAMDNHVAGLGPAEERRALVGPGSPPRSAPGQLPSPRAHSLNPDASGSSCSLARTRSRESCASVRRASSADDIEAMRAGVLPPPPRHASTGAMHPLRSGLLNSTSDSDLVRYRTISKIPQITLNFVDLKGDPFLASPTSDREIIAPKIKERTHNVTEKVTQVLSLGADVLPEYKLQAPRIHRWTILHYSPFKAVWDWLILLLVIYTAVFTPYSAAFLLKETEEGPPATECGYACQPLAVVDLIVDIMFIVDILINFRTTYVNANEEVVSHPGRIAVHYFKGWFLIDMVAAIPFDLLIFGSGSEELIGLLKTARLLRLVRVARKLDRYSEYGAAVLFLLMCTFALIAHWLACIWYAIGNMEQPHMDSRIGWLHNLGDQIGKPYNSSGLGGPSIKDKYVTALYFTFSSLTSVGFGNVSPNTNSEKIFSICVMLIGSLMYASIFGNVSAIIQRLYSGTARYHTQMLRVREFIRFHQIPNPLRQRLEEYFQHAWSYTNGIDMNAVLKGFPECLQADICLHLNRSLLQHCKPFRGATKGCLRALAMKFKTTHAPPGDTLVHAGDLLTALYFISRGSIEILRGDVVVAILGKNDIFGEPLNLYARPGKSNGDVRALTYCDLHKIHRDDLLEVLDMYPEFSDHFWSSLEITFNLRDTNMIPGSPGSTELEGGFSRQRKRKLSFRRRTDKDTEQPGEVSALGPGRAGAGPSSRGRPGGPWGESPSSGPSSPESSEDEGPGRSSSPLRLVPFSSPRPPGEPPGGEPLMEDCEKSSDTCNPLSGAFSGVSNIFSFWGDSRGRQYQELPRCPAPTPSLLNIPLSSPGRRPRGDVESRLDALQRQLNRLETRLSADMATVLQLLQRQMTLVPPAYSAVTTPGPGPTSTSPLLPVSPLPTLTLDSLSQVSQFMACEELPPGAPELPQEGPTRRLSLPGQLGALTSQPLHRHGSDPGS

Plasma [14] = assay: Stability in human plasma assessed as loss of parent compound after 30 mins; format: ADME, cell-free; conditions: 0.5 h
Outline: (§1)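 Compound incubated in human or rat plasma for up to 30 min; loss of parent compound tested for statistical significance.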

Plasma [15] = assay: Stability in rat plasma assessed as loss of parent compound after 30 mins; format: ADME, cell-free; conditions: 0.5 h; outline: as §1
Mus musculus [16] = assay: Inhibition of CaCl2-induced abdominal aortic aneurysm in 129SvEv mouse assessed as reduction in aortic diameter at 1 to 30 mg/kg dosed through oral gavage BID for 4 weeks with first dose given one day prior to surgery; format: functional, organism-based; conditions: Abdomen
Mus musculus [17] = assay: Inhibition of CaCl2-induced abdominal aortic aneurysm in 129SvEv mouse assessed as reduction in aortic diameter at 1 mg/kg dosed through oral gavage BID for 4 weeks with first dose given one day prior to surgery; format: functional; conditions: Abdomen
Mus musculus [18] = assay: Inhibition of CaCl2-induced abdominal aortic aneurysm in 129SvEv mouse assessed as reduction in aortic diameter at 3 mg/kg dosed through oral gavage BID for 4 weeks with first dose given one day prior to surgery; format: functional; conditions: Abdomen
Mus musculus [19] = assay: Inhibition of CaCl2-induced abdominal aortic aneurysm in 129SvEv mouse assessed as reduction in aortic diameter at 10 mg/kg dosed through oral gavage BID for 4 weeks with first dose given one day prior to surgery; format: functional; conditions: Abdomen
Mus musculus [20] = assay: Inhibition of CaCl2-induced abdominal aortic aneurysm in 129SvEv mouse assessed as reduction in aortic diameter at 30 mg/kg dosed through oral gavage BID for 4 weeks with first dose given one day prior to surgery; format: functional; conditions: Abdomen
[21] = AUC (0 to 24 hrs) in 129SvEv mouse model of CaCl2-induced abdominal aortic aneurysm at 1 mg/kg dosed through oral gavage BID for 4 weeks with first dose given one day prior to surgery; format: ADME, organism-based, Abdomen; set-up: time < 24 hr, dose 1 mg/kg, route oral; conditions: in vivo
[22] = AUC (0 to 24 hrs) in 129SvEv mouse model of CaCl2-induced abdominal aortic aneurysm at 3 mg/kg dosed through oral gavage BID for 4 weeks with first dose given one day prior to surgery; format: ADME, organism-based, Abdomen; set-up: time < 24 hr, dose 3 mg/kg, route oral; conditions: in vivo
[23] = AUC (0 to 24 hrs) in 129SvEv mouse model of CaCl2-induced abdominal aortic aneurysm at 10 mg/kg dosed through oral gavage BID for 4 weeks with first dose given one day prior to surgery; format: ADME, organism-based, Abdomen; set-up: time < 24 hr, dose 10 mg/kg, route oral; conditions: in vivo
[24] = AUC (0 to 24 hrs) in 129SvEv mouse model of CaCl2-induced abdominal aortic aneurysm at 30 mg/kg dosed through oral gavage BID for 4 weeks with first dose given one day prior to surgery; format: ADME, organism-based, Abdomen; set-up: time < 24 hr, dose 30 mg/kg, route oral; conditions: in vivo
Procathepsin L = Procathepsin L (Homo sapiens, UniProt P07711); assay: Inhibition of human cathepsin L using benzyloxycarbonyl-L-Leucyl-L-Arginine 4-Methyl-coumaryl-7-amide substrate by FRET assay
Procathepsin L, sequence (P07711 whole entry): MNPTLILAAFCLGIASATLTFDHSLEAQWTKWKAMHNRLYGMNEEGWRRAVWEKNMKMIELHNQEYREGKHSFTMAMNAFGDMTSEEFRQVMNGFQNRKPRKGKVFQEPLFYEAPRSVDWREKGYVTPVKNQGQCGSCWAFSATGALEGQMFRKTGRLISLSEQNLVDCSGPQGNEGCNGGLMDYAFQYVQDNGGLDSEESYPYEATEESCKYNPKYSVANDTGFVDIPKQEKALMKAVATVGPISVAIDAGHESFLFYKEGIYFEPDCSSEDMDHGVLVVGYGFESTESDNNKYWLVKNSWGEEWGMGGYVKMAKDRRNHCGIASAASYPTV

| IC50 (Cathepsin S [1]) [nM] | IC50 (Cathepsin S [2]) [nM] | inhibition (Rattus norvegicus) | logP [3] | logD [4] | pKa [5] | solubility [6] [µg/mL] | bioavailability [7] [%] | clearance [8] [mL/min/kg] | Vd [9] [L/kg] | inhibition at 10 µM (CYP3A4) [%] | inhibition at 10 µM (CYP2D6) [%] | inhibition at 10 µM (CYP2C9) [%] | metabolised at 0.5 h, 4 µM [10] [%] | metabolised at 0.5 h, 4 µM [11] [%] | metabolised at 0.5 h, 4 µM [12] [%] | metabolised at 0.5 h, 4 µM [13] [%] | permeability (MDCK) [%] | SMILES | inhibition (Mus musculus [16]) | further results |
| --- | --- | --- | --- | --- | --- | --- | --- | --- | --- | --- | --- | --- | --- | --- | --- | --- | --- | --- | --- | --- |
| 7.7 | 1.67 | inactive | 2.24 | 1 | 5.11 | 1440 (≈ 2970 µM) | > 75 | < 4 | < 1 | < 15 | < 15 | < 15 | < 20 | < 20 | < 20 | < 20 | > 4 | CNC(=O)O[C@H]1COc2ccc(N3CCN(C4COC4)CC3)cc2[C@@H]1NC(=O)c1ccc(F)cc1 | Dose-dependent effect | inhibition at 100 µM (hERG): 6%; Stability (Plasma [14]): Stable; Stability (Plasma [15]): Stable; inhibition in vivo at 1 mg/kg (Mus musculus [17]): 58%; inhibition in vivo at 3 mg/kg (Mus musculus [18]): 83%; inhibition in vivo at 10 mg/kg (Mus musculus [19]): 87%; inhibition in vivo at 30 mg/kg (Mus musculus [20]): 87%; AUC(0-t) at 24 h [21]: 756 ng·h/mL; AUC(0-t) at 24 h [22]: 2330 ng·h/mL; AUC(0-t) at 24 h [23]: 5880 ng·h/mL; AUC(0-t) at 24 h [24]: 35400 ng·h/mL |
| 12.4 | 3.91 | inactive | 2.24 | 1.2 | 5 | 1130 (≈ 2340 µM) | > 75 | < 4 | < 1 | < 15 | < 15 | < 15 | < 20 | < 20 | < 20 | < 20 | > 4 | CNC(=O)O[C@H]1CCc2ccc(N3CCN(C4COC4)CC3)cc2[C@@H]1NC(=O)c1ccc(F)cc1 | Dose-dependent effect |  |
| 1290 | 2780 | inactive |  |  |  |  |  |  |  |  |  |  |  |  |  |  |  | CN1CCN(C(=O)Nc2ccc3c(c2)C(NC(=O)c2ccccc2)CCC3)CC1 (centres undefined) |  |  |
| 4000 | 3930 | inactive |  |  |  |  |  |  |  |  |  |  |  |  |  |  |  | CN1CCN(c2ccc3c(c2)C(NC(=O)c2ccccc2)CCC3)CC1 (centres undefined) |  |  |
| 1170 | 1570 | inactive |  |  |  |  |  |  |  |  |  |  |  |  |  |  |  | O=C(N[C@@H]1CCCc2ccc(/N=C/N3CCCCCC3)cc21)c1ccc(Br)cc1 |  | IC50 (Procathepsin L): > 100000 nM |
